# Measurements from ChEMBL document CHEMBL3259704, “Second generation steroidal 4-aminoquinolines are potent, dual-target inhibitors of the botulinum neurotoxin serotype A metalloprotease and P. falciparum malaria” (J Med Chem, 2014).
# Active and inactive are the calls of the source. The rule behind the calls is not given here.
# Experiments:
# [1] = biological target: Botulinum neurotoxin type A (Clostridium botulinum) (UniProt P0DPI0); assay: Inhibition of Clostridium botulinum recombinant BoNT/A light chain using N-terminal acetylated, C-terminal aminated SNAP-25 (187-203) as substrate at 20 uM by reverse-phase HPLC analysis
# Procedure, shortened: (§1)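 Recombinant BoNT/A LC with SNAP-25 187–203 peptide substrate in 40 mM HEPES–0.05% Tween, pH 7.3, with 0.5 mg/mL BSA and 50 μM excess Zn, at 37 °C. Quenched with TFA; reverse-phase HPLC product/substrate peak areas give percent inhibition, run in duplicate.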
# [2] = biological target: Botulinum neurotoxin type A (Clostridium botulinum, UniProt P0DPI0); assay: Inhibition of Clostridium botulinum recombinant BoNT/A light chain using N-terminal acetylated, C-terminal aminated SNAP-25 (187-203) as substrate by reverse-phase HPLC analysis
# Procedure, shortened: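 Same HPLC LC cleavage assay (pH 7.3 HEPES/Tween, BSA, excess Zn, 37 °C). […] Ki comes from velocity versus substrate at several inhibitor levels, globally fit to a competitive model.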
# Plasmodium falciparum [3] = assay: Antimalarial activity against CQ-resistant, MFQ-susceptible Plasmodium falciparum W2 clone Indochina 1 isolate assessed as inhibition of parasite proliferation by MSF assay; format: functional, organism-based
# Procedure, shortened: (§2)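 SYBR Green I fluorescence (MSF) microtiter drug-sensitivity assay: malarial DNA content is the measure of in vitro parasite proliferation. Resistance index is the IC90 ratio of the resistant strain to D6.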
# Plasmodium falciparum [4] = assay: Antimalarial activity against CQ, MFQ-susceptible Plasmodium falciparum D6 clone Sierra 1/UNC isolate assessed as inhibition of parasite proliferation by MSF assay; format: functional, organism-based; procedure, shortened: as §2
# Plasmodium falciparum [5] = assay: Antimalarial activity against CQ, MFQ-resistant Plasmodium falciparum TM91C235 clone Southeast asian isolate assessed as inhibition of parasite proliferation by MSF assay; format: functional, organism-based; procedure, shortened: as §2
# HepG2 = assay: Cytotoxicity against human HepG2 cells assessed as cell viability after 48 hrs by MTT assay; format: cell-based; settings: HepG2, 48 h
# [6] = Selectivity index, ratio of IC50 for human HepG2 cells to IC50 for CQ-resistant, MFQ-susceptible Plasmodium falciparum W2 clone Indochina 1 isolate; format: toxicity, cell-based; settings: read-out: Ratio IC50
# [7] = Selectivity index, ratio of IC50 for human HepG2 cells to IC50 for CQ, MFQ-susceptible Plasmodium falciparum D6 clone Sierra 1/UNC isolate; format: toxicity, cell-based; settings: read-out: Ratio IC50
# [8] = Selectivity index, ratio of IC50 for human HepG2 cells to IC50 for CQ, MFQ-resistant Plasmodium falciparum TM91C235 clone Southeast asian isolate; format: toxicity, cell-based; settings: read-out: Ratio IC50
# [9] = (§3) Half life in human liver microsomes; format: ADME; settings: liver microsomes
# [10] = (§4) Half life in mouse liver microsomes; format: ADME; settings: liver microsomes
# [11] = biological target: Botulinum neurotoxin type A (Clostridium botulinum) (UniProt P0DPI0); assay: Inhibition of Clostridium botulinum BoNT/A-mediated SNAP-25 cleavage in chicken embryo neurons assessed as intact SNAP-25 level at […] preincubated for 45 mins followed by co-incubation with BoNT/A for 3.5 hrs by western blot analysis; design: scale not given: the % may be the effect or the level left
# [12] = biological target: Botulinum neurotoxin type A (Clostridium botulinum) (UniProt P0DPI0); assay: Inhibition of Clostridium botulinum BoNT/A-mediated SNAP-25 cleavage in chicken embryo neurons assessed as intact SNAP-25 level at […] preincubated for 45 mins followed by co-incubation with BoNT/A for 3.5 hrs by western blot analysis in presence of 5 uL of 100 nM antibiotic bafilomycin; design: scale not given: the % may be the effect or the level left
# [13] = biological target: Botulinum neurotoxin type A (Clostridium botulinum) (UniProt P0DPI0); assay: Inhibition of Clostridium botulinum BoNT/A-mediated SNAP-25 cleavage in chicken embryo neurons assessed as intact SNAP-25 level at […] preincubated for 45 mins followed by co-incubation with BoNT/A for 3.5 hrs by western blot analysis in presence of 25 uL of 100 nM antibiotic bafilomycin; design: scale not given: the % may be the effect or the level left
# Plasmodium falciparum [14] = assay: Resistance index, ratio of IC90 for CQ, MFQ-resistant Plasmodium falciparum TM91C235 clone Southeast asian isolate to IC90 for CQ, MFQ-susceptible Plasmodium falciparum D6 clone Sierra 1/UNC isolate; format: functional; procedure, shortened: as §2
# Plasmodium falciparum [15] = assay: Resistance index, ratio of IC90 for CQ-resistant, MFQ-susceptible Plasmodium falciparum W2 clone Indochina 1 isolate to IC90 for CQ, MFQ-susceptible Plasmodium falciparum D6 clone Sierra 1/UNC isolate; format: functional; procedure, shortened: as §2
# PBMC = assay: Cytotoxicity against human PBMC assessed as inhibition of cell survival after 72 hrs; format: cell-based
# Procedure, shortened: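 PBMC from heparinized healthy-donor blood (Histopaque) in RPMI-1640 with 10% FCS and PHA stimulation, 200 000 cells/well, with compounds in DMSO, 72 h at 37 °C, 6% CO2.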
# Liver microsome = assay: as §3; format: ADME; settings: microsomes
# Liver = assay: as §4; format: ADME; settings: microsomes
# [16] = biological target: Botulinum neurotoxin type A (Clostridium botulinum) (UniProt P0DPI0); assay: Inhibition of Clostridium botulinum recombinant BoNT/A light chain using N-terminal acetylated, C-terminal aminated SNAP-25 (187-203) as substrate at 10 uM by reverse-phase HPLC analysis; procedure, shortened: as §1
# Plasmodium berghei = assay: Antimalarial activity against Plasmodium berghei infected in ICR mouse assessed as host survival at 40 to 160 mg/kg/day, po administered on day 3, 4 and 5 post-infection measured on day 13 after infection; format: functional, organism-based
# Mus musculus = assay: Toxicity in ICR mouse infected with Plasmodium berghei assessed as tissue damage at 40 to 160 mg/kg/day, po administered on day 3, 4 and 5 post-infection; format: organism-based; design: route oral; settings: in vivo
# Sequence of Botulinum neurotoxin type A (P0DPI0 2-448 limits assumed): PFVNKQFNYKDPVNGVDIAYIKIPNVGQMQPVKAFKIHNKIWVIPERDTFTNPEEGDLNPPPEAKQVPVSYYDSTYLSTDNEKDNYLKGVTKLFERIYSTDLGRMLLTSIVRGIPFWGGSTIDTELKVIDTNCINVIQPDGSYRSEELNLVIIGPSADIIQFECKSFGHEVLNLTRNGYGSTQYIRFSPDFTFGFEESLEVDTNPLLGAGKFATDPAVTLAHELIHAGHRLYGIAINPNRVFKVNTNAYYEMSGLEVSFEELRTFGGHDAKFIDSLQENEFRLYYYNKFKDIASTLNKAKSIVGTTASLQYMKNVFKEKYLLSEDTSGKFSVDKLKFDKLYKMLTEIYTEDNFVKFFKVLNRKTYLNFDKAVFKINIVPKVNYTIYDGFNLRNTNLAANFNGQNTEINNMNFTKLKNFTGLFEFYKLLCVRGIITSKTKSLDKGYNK
# Sequence of Botulinum neurotoxin type A (Clostridium botulinum) (P0DPI0 2-448 limits assumed): as above
SMILES,inhibition [1],IC50 [2],IC50 (Plasmodium falciparum [3]),IC50 (Plasmodium falciparum [4]),IC50 (Plasmodium falciparum [5]),IC50 (HepG2),selectivity ratio [6],selectivity ratio [7],selectivity ratio [8],Ki [2],Activity [11],Activity [12],Activity [13],IC90 (Plasmodium falciparum [3]),IC90 (Plasmodium falciparum [4]),IC90 (Plasmodium falciparum [5]),Ratio (Plasmodium falciparum [14]),Ratio (Plasmodium falciparum [15]),IC50 (PBMC),t1/2 (Liver microsome),also measured
CC(=O)O[C@H]1C[C@H]2[C@@H]([C@H](OC(C)=O)C[C@@H]3C[C@H](N(C)C)CC[C@@]32C)[C@@H]2CC[C@H]([C@H](C)CCCN(C)CCCNc3ccnc4cc(Cl)ccc34)[C@@]12C,86.9%,1290 nM,57 nM,152 nM,74.6 nM,5.28 µM,93,35,71,–,–,–,–,–,–,–,–,–,–,–,half-life [9]: 60 min; half-life [10]: 60 min
CC(=O)O[C@H]1C[C@H]2[C@@H]([C@H](OC(C)=O)C[C@@H]3C[C@H](N)CC[C@@]32C)[C@@H]2CC[C@H]([C@H](C)CCCNCCNc3ccnc4cc(Cl)ccc34)[C@@]12C,89.3%,810 nM,161 nM,–,147 nM,5.61 µM,35,39,38,3220 nM,77%,88%,81%,235 nM,176 nM,220 nM,1.25,1.33,7880 nM,–,–
CC(=O)O[C@H]1C[C@H]2[C@@H]([C@H](OC(C)=O)C[C@@H]3CC(=O)CC[C@@]32C)[C@@H]2CC[C@H]([C@H](C)CCCNCCCNc3ccnc4cc(Cl)ccc34)[C@@]12C,72.9%,2320 nM,6.89 nM,6.12 nM,9.19 nM,1.11 µM,161,182,121,–,–,–,–,12.1 nM,10 nM,18.1 nM,1.81,1.21,2610 nM,14 min,t1/2 (Liver): 6 min
CC(=O)N[C@@H]1CC[C@@]2(C)[C@@H](C1)C[C@@H](OC(C)=O)[C@@H]1[C@@H]2C[C@H](OC(C)=O)[C@]2(C)[C@@H]([C@H](C)CCCNCCNc3ccnc4cc(Cl)ccc34)CC[C@@H]12,74%,2460 nM,–,16.6 nM,15.2 nM,1.92 µM,126,116,126,–,16%,28%,36%,62.2 nM,31.8 nM,34.6 nM,1.09,1.96,–,–,–
CC(=O)O[C@H]1C[C@H]2[C@@H]([C@H](OC(C)=O)C[C@@H]3C[C@H](O)CC[C@@]32C)[C@@H]2CC[C@H]([C@H](C)CCCNCCNc3ccnc4cc(Cl)ccc34)[C@@]12C,69.4%,4680 nM,–,2.91 nM,6.71 nM,2.73 µM,415,938,407,–,–,–,–,10.7 nM,5.13 nM,13.3 nM,2.58,2.08,2810 nM,7 min,t1/2 (Liver): 30 min
CC(=O)O[C@H]1C[C@H]2[C@@H]([C@H](OC(C)=O)C[C@@H]3CC(NCCCNc4ccnc5cc(Cl)ccc45)CC[C@@]32C)[C@@H]2CC[C@H]([C@H](C)CCCNCCCNc3ccnc4cc(Cl)ccc34)[C@@]12C (mixture of isomers),97.2%,–,108 nM,143 nM,195 nM,4.68 µM,43,32,24,171 nM,–,–,–,–,–,–,–,–,–,–,inhibition [16]: Active
CC(=O)O[C@H]1C[C@H]2[C@@H]([C@H](OC(C)=O)C[C@@H]3CC(=O)CC[C@@]32C)[C@@H]2CC[C@H]([C@H](C)CCCNCCNc3ccnc4cc(Cl)ccc34)[C@@]12C,67.1%,5700 nM,6.47 nM,3.38 nM,17.6 nM,1.93 µM,299,571,109,–,–,–,–,14.1 nM,4.56 nM,36.8 nM,8.06,3.09,52200 nM,6 min,t1/2 (Liver): 13 min
CC(=O)O[C@H]1C[C@H]2[C@@H]([C@H](OC(C)=O)C[C@@H]3C[C@H](N)CC[C@@]32C)[C@@H]2CC[C@H]([C@H](C)CCCN(CCC[C@@H](C)[C@H]3CC[C@H]4[C@@H]5[C@H](OC(C)=O)C[C@@H]6C[C@H](N)CC[C@]6(C)[C@H]5C[C@H](OC(C)=O)[C@]34C)CCNc3ccnc4cc(Cl)ccc34)[C@@]12C,82.2%,3050 nM,78 nM,–,85.9 nM,1.65 µM,21,19,19,–,89%,96%,93%,105 nM,114 nM,175 nM,1.54,0.92,–,–,–
CC(=O)O[C@H]1C[C@H]2[C@@H]([C@H](OC(C)=O)C[C@@H]3CC(NCCNc4ccnc5cc(Cl)ccc45)CC[C@@]32C)[C@@H]2CC[C@H]([C@H](C)CCCNCCNc3ccnc4cc(Cl)ccc34)[C@@]12C (stereo partly specified),96.5%,–,98.2 nM,120 nM,124 nM,3.77 µM,38,32,30,341 nM,–,–,–,–,–,–,–,–,302 nM,–,inhibition [16]: Active
CC(=O)O[C@H]1C[C@H]2[C@@H]([C@H](OC(C)=O)C[C@@H]3C[C@H](N)CC[C@@]32C)[C@@H]2CC[C@H]([C@H](C)CCCN(C)CCNc3ccnc4cc(Cl)ccc34)[C@@]12C,89.5%,1140 nM,2.88 nM,3.6 nM,6.18 nM,14.4 µM,4990,4000,2330,–,–,–,–,3.74 nM,4.46 nM,9.2 nM,2.06,0.84,2590 nM,–,half-life [9]: 60 min; half-life [10]: 60 min; Activity (Plasmodium berghei): inactive; Activity (Mus musculus): Non-toxic
